# Measurements: ChEMBL document CHEMBL4376891, “Benzenesulfonamide Derivatives as Calcium/Calmodulin-Dependent Protein Kinase Inhibitors and Antiviral Agents against Dengue and Zika Virus Infections” (J Med Chem, 2020)
# Activity calls are given as the source filed them. The rule behind the calls is not given here.
# Experiments:
# dengue virus type 2 [1] = assay: Antiviral activity against Dengue virus 2 infected in human BE(2)-C cells assessed as NS3 protein expression at 3.125 uM treated during 0 to 3 hrs post infection by Western blot analysis (reference value: 100%); format: functional
# Method in brief: (§1)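 Time-of-addition design: BE(2)C cells were infected with DENV-2 or ZIKV at MOI 1. Compound at 3.125 or 6.25 μM was present either during adsorption (0–3 hpi) or afterward (3–24 hpi). Viral protein was immunoblotted against actin, with the ratio as % of the solvent control.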
# Zika virus [2] = assay: Antiviral activity against Zika virus infected in human BE(2)-C cells assessed as NS3 protein expression at 3.125 uM treated during 3 to 24 hrs post infection by Western blot analysis (reference value: 100%); format: functional; method in brief: as §1
# Zika virus [3] = assay: Antiviral activity against Zika virus infected in human BE(2)-C cells assessed as NS3 protein expression at 1.56 uM incubated for 48 hrs by Western blot analysis (reference value: 100%); format: functional
# Method in brief: (§2)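 BE(2)C cells were infected with ZIKV PRVABC59 at MOI 0.1 for 48 h, with or without compound at increasing concentrations. Viral protein was immunoblotted with actin as loading control. The band-density ratio was given as % of the solvent control. Mean ± SD, 3 independent experiments.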
# BE(2)-C = assay: Cytotoxicity against human BE(2)-C cells assessed as reduction in cell proliferation up to 12.5 uM incubated overnight by XTT assay relative to control; format: cell-based
# Method in brief: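 BE(2)C cells (RPMI 1640, 10% FBS) exposed overnight to compound at concentrations up to 12.5 μM; XTT (proliferation) or LDH release (cytotoxicity) read by absorbance at 490 nm. Values normalized to solvent control (%), mean ± SD of 3 independent experiments.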
# dengue virus type 2 [4] = assay: Antiviral activity against Dengue virus 2 infected in human BE(2)-C cells transfected with shCaMKIIalpha assessed as NS3 protein expression at 3.125 uM incubated for 48 hrs by Western blot analysis (reference value: 100%); format: functional
# dengue virus type 2 [5] = assay: Antiviral activity against DENV-2 NGC-N infected in Stat1-/- mouse assessed as time delay in mouse mortality at 2 mg/kg/day, po dosed immediately following viral infection followed by daily dosing for 6 days (reference value: 9 days); format: functional
# Zika virus [6] = assay: Antiviral activity against Zika virus infected in Stat1-/- mouse assessed as delay in virus-induced mouse mortality at 4 mg/kg/day, po dosed immediately following viral infection followed by daily dosing for 6 days (reference value: 13 days); format: functional, organism-based
# Zika virus [7] = assay: Antiviral activity against Zika virus infected in human BE(2)-C cells assessed as NS3 protein expression at 3.125 uM treated during 0 to 3 hrs post infection by Western blot analysis (reference value: 100%); format: functional; method in brief: as §1
# dengue virus type 2 [8] = assay: Antiviral activity against Dengue virus 2 infected in human BE(2)-C cells assessed as NS3 protein expression at 3.125 uM treated during 3 to 24 hrs post infection by Western blot analysis (reference value: 100%); format: functional; method in brief: as §1
# Zika virus [9] = assay: Antiviral activity against Zika virus infected in human BE(2)-C cells assessed as reduction in NS3 protein expression at 3.125 to 6.25 uM treated during 3 to 24 hrs post infection by Western blot analysis; format: functional, organism-based; method in brief: as §1
# Zika virus [10] = assay: Antiviral activity against Zika virus infected in human BE(2)-C cells transfected with shCaMKIIalpha assessed as NS3 protein expression at 6.25 uM incubated for 48 hrs by Western blot analysis (reference value: 100%); format: functional
# Sindbis virus = assay: Antiviral activity of eGFP-fused Sindbis virus infected in human HMC3 cells at 0.781 to 12.5 uM incubated for 24 hrs by immunofluorescence microscopy; format: functional, organism-based
# Zika virus [11] = assay: Antiviral activity against Zika virus infected in human HMC3 cells assessed as reduction in NS3 protein expression at 1.56 to 12.5 uM incubated for 24 hrs by immunofluorescence microscopy; format: functional, organism-based
# dengue virus type 2 [12] = assay: Antiviral activity against DENV-2 NGC-N infected in Stat1-/- mouse assessed as overall mouse survival at 8 mg/kg, po dosed immediately following viral infection followed by daily dosing for 6 days (reference value: 0%); format: functional; conditions: 144 h
# Zika virus [13] = assay: Antiviral activity against Zika virus infected in human BE(2)-C cells transfected with shLacZ assessed as NS3 protein expression at 6.25 uM incubated for 48 hrs by Western blot analysis (reference value: 100%); format: functional
# Zika virus [14] = assay: Antiviral activity against Zika virus infected in human BE(2)-C cells assessed as NS3 protein expression at 6.25 uM incubated for 48 hrs by Western blot analysis (reference value: 100%); format: functional; method in brief: as §2
# Zika virus [15] = assay: Antiviral activity against Zika virus infected in human BE(2)-C cells assessed as NS3 protein expression at 0.78 uM incubated for 48 hrs by Western blot analysis (reference value: 100%); format: functional; method in brief: as §2
# dengue virus type 2 [16] = conditions: 3.125 to 6.25 uM
# dengue virus type 2 [17] = assay: Antiviral activity against Dengue virus 2 infected in human HMC3 cells assessed as reduction in viral progeny production at 1.56 to 12.5 uM incubated for 48 hrs by Virus titer assay; format: functional, organism-based
# Method in brief: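 Human microglial HMC3 cells in MEM with 10% FBS were infected with DENV-2 PL046 at MOI 0.1 for 48 h in the presence of noncytotoxic compound concentrations. Progeny virus was titrated by plaque assay on BHK-21 cells, expressed as log PFU/mL.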
# dengue virus type 2 [18] = assay: Antiviral activity against Dengue virus 2 infected in human BE(2)-C cells assessed as NS3 protein expression incubated for 48 hrs by Western blot analysis; format: functional, organism-based
# Method in brief: (§3)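 BE(2)C neuroblastoma cells in RPMI 1640 with 10% FBS were infected with DENV-2 PL046 at MOI 0.1 for 48 h, without or with compound at increasing concentrations. NS3 was immunoblotted with actin as loading control. The NS3:actin densitometry ratio was expressed as % of the DMSO control. Mean ± SD of 3 independent experiments.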
# Zika virus [19] = assay: Antiviral activity against Zika virus infected in human BE(2)-C cells assessed as reduction inNS3 protein expression at 3.125 to 6.25 uM treated during 0 to 3 hrs post infection by Western blot analysis; format: functional, organism-based; method in brief: as §1
# dengue virus type 2 [20] = assay: Antiviral activity against Dengue virus 2 infected in human BE(2)-C cells assessed as NS3 protein expression at 0.39 uM incubated for 48 hrs by Western blot analysis (reference value: 100%); format: functional; method in brief: as §3
# dengue virus type 2 [21] = assay: Antiviral activity against Dengue virus 2 infected in human BE(2)-C cells transfected with shCaMKIIalpha assessed as NS3 protein expression at 6.25 uM incubated for 48 hrs by Western blot analysis (reference value: 100%); format: functional
# dengue virus type 2 [22] = assay: Antiviral activity against Dengue virus 2 infected in human BE(2)-C cells assessed as suppression of viral-induced CaMKIIalpha activation at 3.125 uM incubated for 4 hrs by confocal microscopy; format: functional, organism-based
# dengue virus type 2 [23] = assay: Antiviral activity against DENV-2 NGC-N infected in Stat1-/- mouse assessed as improvement in mouse survival by measuring median survival time at 4 to 8 mg/kg, po dosed 8 hrs after infection and ending at day 6 after infection (8 hrs delay) (reference value: 8 days); format: functional
smiles,measurement,setting,value
COc1ccc(S(=O)(=O)N(CCCC(=O)C2CCCCCC2)c2ccccc2)cc1,Activity,dengue virus type 2 [1],72.5%
same,Activity,Zika virus [2],97.2%
same,Activity,Zika virus [3],62.2%
same,Activity,BE(2)-C,Non-Toxic
same,Activity,dengue virus type 2 [4],95.1%
same,Time,dengue virus type 2 [5],15 days
same,Activity,Zika virus [6],inactive
same,Activity,Zika virus [7],60.1%
same,Activity,dengue virus type 2 [8],78.3%
same,Activity,Zika virus [9],inactive
same,Activity,Zika virus [10],89.1%
same,Activity,Sindbis virus,Active
same,Activity,Zika virus [11],Active
same,survival at 8 mg/kg,dengue virus type 2 [12],60%
same,Activity,Zika virus [13],25.9%
same,Activity,Zika virus [14],4.1%
same,Activity,Zika virus [15],89.6%
same,inhibition,dengue virus type 2 [16],inactive
same,Activity,dengue virus type 2 [17],Active
same,Activity,dengue virus type 2 [18],Dose-dependent effect
same,Activity,Zika virus [19],Dose-dependent effect
same,Activity,dengue virus type 2 [20],90.8%
same,Activity,dengue virus type 2 [21],75.4%
same,Activity,dengue virus type 2 [22],Active
same,MST,dengue virus type 2 [23],10 days
